The subject of experiment [1] is Escherichia coli. As to the kind of experiment: Activity of Escherichia coli TOP10 beta-lactamase OXA-58 assessed per mg of protein at 100 uM. The procedure, abridged:
(§1)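 Crude extracts made by sonication from A. baumannii clinical isolates and from E. coli TOP10 recombinants expressing OXA-97 or OXA-58. Specific activity measured against imipenem, meropenem, cephalothin, ceftazidime, oxacillin and benzylpenicillin, each at 100 μM final. Values are means of three independent experiments; standard deviations within 10% of means.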

For experiment [2], the system named is Acinetobacter baumannii. As to the kind of experiment: Activity of Acinetobacter baumannii phenotype 1 beta-lactamase assessed per mg of protein at 100 uM. The procedure, abridged:
as §1

Experiment [3] relates to Acinetobacter baumannii. Kind of experiment: Antibacterial activity against Acinetobacter baumannii MAD […]. In kind it is functional.
Experiment [4] concerns Acinetobacter baumannii. As to the kind of experiment: Activity of Acinetobacter baumannii MAD beta-lactamase assessed per mg of protein at 100 uM. The procedure, abridged:
as §1

The nature of experiment [5]: Antibacterial activity against Escherichia coli DH10B harboring pOXA-97. In kind it is functional, Escherichia coli str. K-12 substr. DH10B.
The subject of experiment [6] is Acinetobacter baumannii. Kind of experiment: Antibacterial activity against Acinetobacter baumannii phenotype 2 […]. In kind it is functional. Put shortly:
(§2)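 Disk diffusion on Mueller-Hinton agar plates with β-lactam and non-β-lactam antibiotic disks, interpreted per CLSI guidelines.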

In experiment [7] the test system is Acinetobacter baumannii. Kind of experiment: Antibacterial activity against Acinetobacter baumannii CIP7010 by disk diffusion method. In kind it is functional. The procedure, abridged: as §2
A general note: Agar diffusion results depend on both activity and mobility in agar.

Experiment [8] deals with Acinetobacter baumannii. As to the kind of experiment: Antibacterial activity against Acinetobacter baumannii CIP7010 harboring pOXA-97 by disk diffusion method. In kind it is functional. Put shortly: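 Disk diffusion on Mueller-Hinton agar with β-lactam and non-β-lactam disks, per CLSI guidelines. The strain is an electroporation transformant of recipient CIP7010, with clinical isolates A1 and A2 as plasmid donors, selected on Trypticase soy agar containing 50 μg/ml ticarcillin.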

Experiment [9] deals with Escherichia coli. As to the kind of experiment: Antibacterial activity against Escherichia coli TOP10 harboring pOXA-58. In kind it is functional.
For experiment [10], the system named is Escherichia coli. As to the kind of experiment: Antibacterial activity against Escherichia coli TOP10 harboring pOXA-97. In kind it is functional.
The nature of experiment [11]: Antibacterial activity against Escherichia coli DH10B. In kind it is functional, Escherichia coli str. K-12 substr. DH10B.
Experiment [12] has as its system Escherichia coli. Kind of experiment: Activity of Escherichia coli TOP10 beta-lactamase OXA-97 assessed as specific activity per mg of protein at 100 uM. The procedure, abridged: as §1
In experiment [13] the test system is Acinetobacter baumannii. Kind of experiment: Antibacterial activity against Acinetobacter baumannii phenotype 1 […]. In kind it is functional. Put shortly:
as §2

The subject of experiment [14] is Acinetobacter baumannii. Kind of experiment: Activity of Acinetobacter baumannii phenotype 2 beta-lactamase assessed per mg of protein at 100 uM. The procedure, abridged: as §1
In experiment [15] the test system is Acinetobacter baumannii. As to the kind of experiment: Antibacterial activity against Acinetobacter baumannii CIP7010 by disk diffusion method in presence of 4 ug/ml clavulanic acid. In kind it is functional.
For experiment [16], the system named is Acinetobacter baumannii. Kind of experiment: Antibacterial activity against Acinetobacter baumannii MAD […] in presence of 4 ug/ml clavulanic acid. In kind it is functional.
Experiment [17] has as its system Acinetobacter baumannii. As to the kind of experiment: Antibacterial activity against Acinetobacter baumannii phenotype 2 […] in presence of 4 ug/ml clavulanic acid. In kind it is functional.
The test system of experiment [18] is Escherichia coli. As to the kind of experiment: Antibacterial activity against Escherichia coli DH10B in presence of 4 ug/ml clavulanic acid. In kind it is functional. The note with it: K-12 DH10B.
The test system of experiment [19] is Acinetobacter baumannii. As to the kind of experiment: Antibacterial activity against Acinetobacter baumannii phenotype 1 […] in presence of 4 ug/ml clavulanic acid. In kind it is functional.
Experiment [20] can be described thus: Antibacterial activity against Escherichia coli DH10B harboring pOXA-97 in presence of 4 ug/ml clavulanic acid. In kind it is functional, Escherichia coli str. K-12 substr. DH10B.
In experiment [21] the test system is Escherichia coli. As to the kind of experiment: Antibacterial activity against Escherichia coli TOP10 harboring pOXA-58 in presence of 4 ug/ml clavulanic acid. In kind it is functional.
Experiment [22] has as its system Escherichia coli. Kind of experiment: Antibacterial activity against Escherichia coli TOP10 harboring pOXA-97 in presence of 4 ug/ml clavulanic acid. In kind it is functional.

Converted amounts (≈) assume the structure as drawn.

Turning to `C[C@@H](O)[C@H]1C(=O)N2C(C(=O)O)=C(S[C@@H]3CN[C@H](C(=O)N(C)C)C3)[C@H](C)[C@H]12` [MEROPENEM], the Activity in the experiment with Escherichia coli [1] came to 1 mU/mg; with Acinetobacter baumannii [2] it was 1.7 mU/mg; in the experiment on Acinetobacter baumannii [4], 1.5 mU/mg; with Escherichia coli [12], 1 mU/mg. Further, the MIC (in general, the smallest concentration in the dilution series that meets the test's criterion for growth inhibition) is over 64 µg/mL against Acinetobacter baumannii [3]; 0.5 µg/mL (≈ 1.3 µM) in experiment [5]; 16 µg/mL (≈ 41.7 µM) against Acinetobacter baumannii [6]; 0.25 µg/mL (≈ 0.652 µM) against Acinetobacter baumannii [7]; 2 µg/mL (≈ 5.22 µM) against Acinetobacter baumannii [8]; 0.12 µg/mL (≈ 0.313 µM) against Escherichia coli [9]. Besides, the MIC against Escherichia coli [10] stood at 0.12 µg/mL (≈ 0.313 µM); in experiment [11] it was 0.06 µg/mL (≈ 0.156 µM); with Acinetobacter baumannii [13], 16 µg/mL (≈ 41.7 µM).

Consider `C[C@@H](O)[C@H]1C(=O)N2C(C(=O)O)=C(SCCNC=N)C[C@H]12` [IMIPENEM ANHYDROUS], for which the Activity in the experiment with Escherichia coli [1] was found to be 3 mU/mg; in the experiment with Acinetobacter baumannii [2], 5.2 mU/mg; in the experiment with Acinetobacter baumannii [4], 4.5 mU/mg; in the experiment on Escherichia coli [12], 4 mU/mg. Moreover, the MIC with Acinetobacter baumannii [3] turned out to be 32 µg/mL (≈ 107 µM); in experiment [5], 1 µg/mL (≈ 3.34 µM); in the experiment on Acinetobacter baumannii [6], 16 µg/mL (≈ 53.4 µM); in the experiment with Acinetobacter baumannii [7], 0.25 µg/mL (≈ 0.835 µM); in the experiment with Acinetobacter baumannii [8], 2 µg/mL (≈ 6.68 µM); with Escherichia coli [9], 2 µg/mL (≈ 6.68 µM). For the same compound, the MIC with Escherichia coli [10] is 2 µg/mL (≈ 6.68 µM); in [11] it was 0.06 µg/mL (≈ 0.2 µM); against Acinetobacter baumannii [13], 32 µg/mL (≈ 107 µM).

As to `CC(=O)OCC1=C(C(=O)O)N2C(=O)[C@@H](NC(=O)Cc3cccs3)[C@H]2SC1`, the Activity in the experiment with Escherichia coli [1] amounted to 15 mU/mg; with Acinetobacter baumannii [2], 20 mU/mg; in the experiment on Acinetobacter baumannii [4], 15 mU/mg; in the experiment on Escherichia coli [12], 20 mU/mg; in the experiment on Acinetobacter baumannii [14], 10 mU/mg.

Regarding `CC1(C)S[C@@H]2[C@H](NC(=O)[C@H](C(=O)O)c3ccsc3)C(=O)N2[C@H]1C(=O)O` [TICARCILLIN], the MIC was over 512 µg/mL in the experiment with Acinetobacter baumannii [3]; over 512 µg/mL in experiment [5]; 64 µg/mL (≈ 166 µM) in the experiment on Acinetobacter baumannii [6]; 4 µg/mL (≈ 10.4 µM) in the experiment on Acinetobacter baumannii [7]; over 512 µg/mL against Acinetobacter baumannii [8]; over 512 µg/mL against Escherichia coli [9]. Also, the MIC against Escherichia coli [10] was over 512 µg/mL; in experiment [11] it was 4 µg/mL (≈ 10.4 µM); against Acinetobacter baumannii [13], over 512 µg/mL.

As to `CC1(C)S[C@@H]2[C@H](NC(=O)[C@H](N)c3ccccc3)C(=O)N2[C@H]1C(=O)O` [AMPICILLIN], the MIC in the experiment with Acinetobacter baumannii [15] is 512 µg/mL; in the experiment with Acinetobacter baumannii [3] it was over 512 µg/mL; in experiment [5], over 512 µg/mL; in the experiment with Acinetobacter baumannii [16], over 512 µg/mL; in the experiment with Acinetobacter baumannii [17] it was over 512 µg/mL; against Acinetobacter baumannii [6], over 512 µg/mL. For the same compound, the MIC in the experiment on Escherichia coli [18] was 4 µg/mL; with Acinetobacter baumannii [7], over 512 µg/mL; against Escherichia coli [9], over 512 µg/mL; in the experiment with Acinetobacter baumannii [19], over 512 µg/mL; in the experiment on Escherichia coli [10], over 512 µg/mL; in [11] it was 4 µg/mL (≈ 11.4 µM). The MIC is 128 µg/mL in experiment [20], 128 µg/mL with Escherichia coli [21], over 512 µg/mL against Acinetobacter baumannii [13] and 128 µg/mL in the experiment on Escherichia coli [22].

As for `CO/N=C(\C(=O)N[C@@H]1C(=O)N2C(C(=O)[O-])=C(C[N+]3(C)CCCC3)CS[C@H]12)c1csc(N)n1` [CEFEPIME], the MIC with Acinetobacter baumannii [3] was determined as 256 µg/mL (≈ 533 µM); in experiment [5], 0.12 µg/mL (≈ 0.25 µM); against Acinetobacter baumannii [6], 256 µg/mL (≈ 533 µM); with Acinetobacter baumannii [7], 1 µg/mL (≈ 2.08 µM); against Acinetobacter baumannii [8] it was 1 µg/mL (≈ 2.08 µM); against Escherichia coli [9] it was 0.06 µg/mL (≈ 0.125 µM). The MIC in the experiment with Escherichia coli [10] is 0.06 µg/mL (≈ 0.125 µM); in experiment [11], 0.06 µg/mL (≈ 0.125 µM); with Acinetobacter baumannii [13], 64 µg/mL (≈ 133 µM).

On to `C[C@H]1[C@H](NC(=O)/C(=N\OC(C)(C)C(=O)O)c2csc(N)n2)C(=O)N1S(=O)(=O)O` [AZTREONAM], for which the MIC against Acinetobacter baumannii [3] was 32 µg/mL (≈ 73.5 µM); in [5], 0.06 µg/mL (≈ 0.138 µM); against Acinetobacter baumannii [6], 128 µg/mL (≈ 294 µM); in the experiment with Acinetobacter baumannii [7], 64 µg/mL (≈ 147 µM); in the experiment with Acinetobacter baumannii [8], 64 µg/mL (≈ 147 µM); in the experiment with Escherichia coli [9], 0.06 µg/mL (≈ 0.138 µM). The MIC was found to be 0.12 µg/mL (≈ 0.276 µM) with Escherichia coli [10], 0.12 µg/mL (≈ 0.276 µM) in experiment [11] and 128 µg/mL (≈ 294 µM) with Acinetobacter baumannii [13].

As for `CC(C)(O/N=C(\C(=O)N[C@@H]1C(=O)N2C(C(=O)[O-])=C(C[n+]3ccccc3)CS[C@H]12)c1csc(N)n1)C(=O)O` [CEFTAZIDIME], the Activity worked out at 1.5 mU/mg in the experiment with Escherichia coli [1], 1 mU/mg with Acinetobacter baumannii [2], 2 mU/mg with Acinetobacter baumannii [4] and 0.5 mU/mg with Escherichia coli [12]. Moreover, the MIC was 128 µg/mL (≈ 234 µM) against Acinetobacter baumannii [3]; 0.12 µg/mL (≈ 0.22 µM) in experiment [5]; over 512 µg/mL against Acinetobacter baumannii [6]; 2 µg/mL (≈ 3.66 µM) in the experiment on Acinetobacter baumannii [7]; 2 µg/mL (≈ 3.66 µM) against Acinetobacter baumannii [8]; 0.06 µg/mL (≈ 0.11 µM) against Escherichia coli [9]. Further, the MIC in the experiment on Escherichia coli [10] is 0.06 µg/mL (≈ 0.11 µM); in experiment [11] it was 0.06 µg/mL (≈ 0.11 µM); against Acinetobacter baumannii [13], over 512 µg/mL.

With `Cc1onc(-c2ccccc2)c1C(=O)N[C@@H]1C(=O)N2[C@@H]1SC(C)(C)[C@@H]2C(=O)O`, the Activity in the experiment with Escherichia coli [1] turned out to be 210 mU/mg; with Acinetobacter baumannii [2], 230 mU/mg; in the experiment with Acinetobacter baumannii [4], 230 mU/mg; with Escherichia coli [12] it was 220 mU/mg.

For the compound `CC1(C)S[C@@H]2[C@H](NC(=O)Cc3ccccc3)C(=O)N2[C@H]1C(=O)O`, the Activity came out at 150 mU/mg in the experiment with Escherichia coli [1]; 220 mU/mg in the experiment on Acinetobacter baumannii [2]; 170 mU/mg in the experiment with Acinetobacter baumannii [4]; 220 mU/mg in the experiment with Escherichia coli [12]; 210 mU/mg in the experiment with Acinetobacter baumannii [14].
